{"source": "ChEMBL document CHEMBL1150309", "about": "“Design, synthesis, and biological evaluation of thiophene analogues of chalcones” (Bioorg Med Chem, 2008)"}
{"system": "K562", "assay": "Cell cycle arrest in human K562 cells assessed as accumulation at G0/G1 phase at 1.4 uM after 24 hrs by flow cytometry", "type": "functional", "conditions": "not given", "units": {"Activity": "%"}}
{"smiles": "COc1cc(C(=O)c2ccc(-c3ccc(C)cc3)s2)cc(OC)c1OC", "Activity": 8}
{"system": "K562", "assay": "Cell cycle arrest in human K562 cells assessed as accumulation at G0/G1 phase at 2.1uM after 24 hrs by flow cytometry", "type": "functional", "conditions": "not given", "units": {"Activity": "%"}}
{"smiles": "COc1ccc(-c2ccc(C(=O)c3cc(OC)c(OC)c(OC)c3)s2)cc1OC", "Activity": 16}
{"system": "K562", "assay": "Cell cycle arrest in human K562 cells assessed as accumulation at S phase at 1.0 uM after 24 hrs by flow cytometry", "type": "functional", "conditions": "not given", "units": {"Activity": "%"}}
{"smiles": "COc1cc(C(=O)c2ccc(-c3ccccc3F)s2)cc(OC)c1OC", "Activity": 11}
{"system": "not listed separately", "assay": "Inhibition of bovine brain tubulin polymerization for 20 mins", "set-up": "species or system Bos taurus", "conditions": "not given", "in_short": "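Bovine brain tubulin (10 µM) preincubated with varying compound concentrations in glutamate buffer at 30 °C, then cooled to 0 °C. GTP added and mixtures warmed to 30 °C in cuvettes while assembly was followed by turbidity. IC50 is the concentration that halves the extent of assembly after 20 min.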", "units": {"IC50": "nM"}}
{"smiles": "COc1cc(C(=O)c2ccc(-c3cccs3)s2)cc(OC)c1OC", "IC50": 800}
{"smiles": "COc1cc(C(=O)c2ccc(-c3ccc(C)cc3)s2)cc(OC)c1OC", "IC50": 800}
{"smiles": "COc1ccc(/C=C\\c2cc(OC)c(OC)c(OC)c2)cc1O", "note": "[COMBRETASTATIN A4]", "IC50": 1400}
{"smiles": "COc1cc(C(=O)c2ccc(-c3ccc(F)cc3)s2)cc(OC)c1OC", "IC50": 1100}
{"smiles": "COc1ccc(-c2ccc(C(=O)c3cc(OC)c(OC)c(OC)c3)s2)cc1OC", "IC50": 3000}
{"smiles": "COc1cc(C(=O)c2ccc(-c3ccccc3F)s2)cc(OC)c1OC", "IC50": 2000}
{"system": "K562", "assay": "Cell cycle arrest in human K562 cells assessed as accumulation at G0/G1 phase at 1.7 uM after 24 hrs by flow cytometry", "type": "functional", "conditions": "not given", "units": {"Activity": "%"}}
{"smiles": "COc1cc(C(=O)c2ccc(-c3cccs3)s2)cc(OC)c1OC", "Activity": 8}
{"system": "K562", "assay": "Cell cycle arrest in human K562 cells assessed as accumulation at G0/G1 phase at 2.2 uM after 24 hrs by flow cytometry", "type": "functional", "conditions": "not given", "units": {"Activity": "%"}}
{"smiles": "COc1cc(C(=O)c2ccc(-c3ccc(F)cc3)s2)cc(OC)c1OC", "Activity": 48}
{"system": "HeLa", "assay": "Antiproliferative activity against human HeLa cells after 2 days", "type": "functional, cell-based", "conditions": "48 h", "in_short": "(§1)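 Cells suspended at 300,000–500,000 cells/mL of culture medium and mixed 1:1 with dilutions of compound. Incubated 2 days at 37 °C, then cell number counted with a Coulter counter. IC50 is the concentration giving 50% inhibition of proliferation. Values are means from dose–response curves of at least three independent experiments.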", "units": {"IC50": "nM"}}
{"smiles": "COc1cc(C(=O)c2ccc(-c3cccs3)s2)cc(OC)c1OC", "IC50": 470}
{"smiles": "COc1cc(C(=O)c2ccc(-c3ccc(C)cc3)s2)cc(OC)c1OC", "IC50": 410}
{"smiles": "COc1cc(C(=O)c2ccc(-c3ccc(F)cc3)s2)cc(OC)c1OC", "IC50": 300}
{"smiles": "COc1ccc(-c2ccc(C(=O)c3cc(OC)c(OC)c(OC)c3)s2)cc1OC", "IC50": 500}
{"smiles": "COc1cc(C(=O)c2ccc(-c3ccccc3F)s2)cc(OC)c1OC", "IC50": 1400}
{"system": "K562", "assay": "Cell cycle arrest in human K562 cells assessed as accumulation at G2/M phase at 2.2 uM after 24 hrs by flow cytometry", "type": "functional", "conditions": "not given", "units": {"Activity": "%"}}
{"smiles": "COc1cc(C(=O)c2ccc(-c3ccc(F)cc3)s2)cc(OC)c1OC", "Activity": 21}
{"system": "K562", "assay": "Cell cycle arrest in human K562 cells assessed as accumulation at G2/M phase at 1.4 uM after 24 hrs by flow cytometry", "type": "functional", "conditions": "not given", "units": {"Activity": "%"}}
{"smiles": "COc1cc(C(=O)c2ccc(-c3ccc(C)cc3)s2)cc(OC)c1OC", "Activity": 85}
{"system": "K562", "assay": "Cell cycle arrest in human K562 cells assessed as accumulation at G2/M phase at 1.0 uM after 24 hrs by flow cytometry", "type": "functional", "conditions": "not given", "units": {"Activity": "%"}}
{"smiles": "COc1cc(C(=O)c2ccc(-c3ccccc3F)s2)cc(OC)c1OC", "Activity": 81}
{"system": "K562", "assay": "Cell cycle arrest in human K562 cells assessed as accumulation at S phase at 1.7 uM after 24 hrs by flow cytometry", "type": "functional", "conditions": "not given", "units": {"Activity": "%"}}
{"smiles": "COc1cc(C(=O)c2ccc(-c3cccs3)s2)cc(OC)c1OC", "Activity": 17}
{"system": "K562", "assay": "Cell cycle arrest in human K562 cells assessed as accumulation at S phase at 2.1uM after 24 hrs by flow cytometry", "type": "functional", "conditions": "not given", "units": {"Activity": "%"}}
{"smiles": "COc1ccc(-c2ccc(C(=O)c3cc(OC)c(OC)c(OC)c3)s2)cc1OC", "Activity": 27}
{"system": "K562", "assay": "Cell cycle arrest in human K562 cells assessed as accumulation at G2/M phase at 2.1 uM after 24 hrs by flow cytometry", "type": "functional", "conditions": "not given", "units": {"Activity": "%"}}
{"smiles": "COc1ccc(-c2ccc(C(=O)c3cc(OC)c(OC)c(OC)c3)s2)cc1OC", "Activity": 57}
{"system": "FM3A", "assay": "Antiproliferative activity against mouse FM3A cells after 2 days", "type": "functional, cell-based", "conditions": "48 h", "in_short": "as §1", "units": {"IC50": "nM"}}
{"smiles": "COc1cc(C(=O)c2ccc(-c3cccs3)s2)cc(OC)c1OC", "IC50": 460}
{"smiles": "COc1cc(C(=O)c2ccc(-c3ccc(C)cc3)s2)cc(OC)c1OC", "IC50": 470}
{"smiles": "COc1cc(C(=O)c2ccc(-c3ccc(F)cc3)s2)cc(OC)c1OC", "IC50": 1100}
{"smiles": "COc1ccc(-c2ccc(C(=O)c3cc(OC)c(OC)c(OC)c3)s2)cc1OC", "IC50": 960}
{"smiles": "COc1cc(C(=O)c2ccc(-c3ccccc3F)s2)cc(OC)c1OC", "IC50": 870}
{"system": "K562", "assay": "Cell cycle arrest in human K562 cells assessed as accumulation at S phase at 2.2 uM after 24 hrs by flow cytometry", "type": "functional", "conditions": "not given", "units": {"Activity": "%"}}
{"smiles": "COc1cc(C(=O)c2ccc(-c3ccc(F)cc3)s2)cc(OC)c1OC", "Activity": 31}
{"system": "K562", "assay": "Cell cycle arrest in human K562 cells assessed as accumulation at G0/G1 phase at 1.0 uM after 24 hrs by flow cytometry", "type": "functional", "conditions": "not given", "units": {"Activity": "%"}}
{"smiles": "COc1cc(C(=O)c2ccc(-c3ccccc3F)s2)cc(OC)c1OC", "Activity": 8}
{"system": "K562", "assay": "Cell cycle arrest in human K562 cells assessed as accumulation at S phase at 1.4 uM after 24 hrs by flow cytometry", "type": "functional", "conditions": "not given", "units": {"Activity": "%"}}
{"smiles": "COc1cc(C(=O)c2ccc(-c3ccc(C)cc3)s2)cc(OC)c1OC", "Activity": 7}
{"system": "K562", "assay": "Cell cycle arrest in human K562 cells assessed as accumulation at G2/M phase at 1.7 uM after 24 hrs by flow cytometry", "type": "functional", "conditions": "not given", "units": {"Activity": "%"}}
{"smiles": "COc1cc(C(=O)c2ccc(-c3cccs3)s2)cc(OC)c1OC", "Activity": 75}
{"system": "L1210", "assay": "Antiproliferative activity against mouse L1210 cells after 2 days", "type": "functional, cell-based", "conditions": "L1210, 48 h", "in_short": "as §1", "units": {"IC50": "nM"}}
{"smiles": "COc1cc(C(=O)c2ccc(-c3cccs3)s2)cc(OC)c1OC", "IC50": 530}
{"smiles": "COc1cc(C(=O)c2ccc(-c3ccc(C)cc3)s2)cc(OC)c1OC", "IC50": 490}
{"smiles": "COc1cc(C(=O)c2ccc(-c3ccc(F)cc3)s2)cc(OC)c1OC", "IC50": 590}
{"smiles": "COc1ccc(-c2ccc(C(=O)c3cc(OC)c(OC)c(OC)c3)s2)cc1OC", "IC50": 520}
{"smiles": "COc1cc(C(=O)c2ccc(-c3ccccc3F)s2)cc(OC)c1OC", "IC50": 520}
{"system": "CCRF-CEM", "assay": "Antiproliferative activity against human CEM cells after 2 days", "type": "functional, cell-based", "conditions": "48 h", "in_short": "as §1", "units": {"IC50": "nM"}}
{"smiles": "COc1cc(C(=O)c2ccc(-c3cccs3)s2)cc(OC)c1OC", "IC50": 430}
{"smiles": "COc1cc(C(=O)c2ccc(-c3ccc(C)cc3)s2)cc(OC)c1OC", "IC50": 360}
{"smiles": "COc1cc(C(=O)c2ccc(-c3ccc(F)cc3)s2)cc(OC)c1OC", "IC50": 560}
{"smiles": "COc1ccc(-c2ccc(C(=O)c3cc(OC)c(OC)c(OC)c3)s2)cc1OC", "IC50": 540}
{"smiles": "COc1cc(C(=O)c2ccc(-c3ccccc3F)s2)cc(OC)c1OC", "IC50": 480}
{"species_on_record": "Bos taurus", "assay": "Displacement of [3H]colchicine from bovine brain tubulin at 1 uM", "conditions": "not given", "in_short": "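Bovine brain tubulin (1 µM) incubated with compound at 1 µM and [³H]colchicine at 5 µM. Result is reported as percent inhibition of colchicine binding.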", "units": {"inhibition": "%"}}
{"smiles": "COc1cc(C(=O)c2ccc(-c3cccs3)s2)cc(OC)c1OC", "inhibition": 82}
{"smiles": "COc1cc(C(=O)c2ccc(-c3ccc(C)cc3)s2)cc(OC)c1OC", "inhibition": 74}
{"smiles": "COc1cc(C(=O)c2ccc(-c3ccc(F)cc3)s2)cc(OC)c1OC", "inhibition": 66}
{"smiles": "COc1ccc(-c2ccc(C(=O)c3cc(OC)c(OC)c(OC)c3)s2)cc1OC", "inhibition": 28}
{"smiles": "COc1cc(C(=O)c2ccc(-c3ccccc3F)s2)cc(OC)c1OC", "inhibition": 66}
{"system": "MOLT-4", "assay": "Antiproliferative activity against human MOLT4 cells after 2 days", "type": "functional, cell-based", "conditions": "MOLT-4, 48 h", "in_short": "as §1", "units": {"IC50": "nM"}}
{"smiles": "COc1cc(C(=O)c2ccc(-c3cccs3)s2)cc(OC)c1OC", "IC50": 300}
{"smiles": "COc1cc(C(=O)c2ccc(-c3ccc(C)cc3)s2)cc(OC)c1OC", "IC50": 380}
{"smiles": "COc1cc(C(=O)c2ccc(-c3ccc(F)cc3)s2)cc(OC)c1OC", "IC50": 400}
{"smiles": "COc1ccc(-c2ccc(C(=O)c3cc(OC)c(OC)c(OC)c3)s2)cc1OC", "IC50": 380}
{"smiles": "COc1cc(C(=O)c2ccc(-c3ccccc3F)s2)cc(OC)c1OC", "IC50": 330}
